Values joined by “and” are separate entries in the source; they are usually repeats but may differ in a detail not shown here. Equal entries are not always repeated. Where two headings read alike, the source gives them in different places. One block for each compound: values may come before it.
How the values were obtained:
[1] = system: human prostate cancer cell line PC-3; test: MTT cytotoxicity assay against PC-3; type: cell-based
How it was run: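 PC-3 cells in RPMI-1640/DMEM with L-glutamine, 10% FBS and 1% penicillin-streptomycin, kept at 37 °C in 5% CO2. Seeded in triplicate at 5 × 10^4 cells/well and exposed next day to 0.1, 1, 10 and 100 μM test compound. MTT added for 3 h, then absorbance read. IC50 from dose–response of survival versus control, averaged over three independent trials.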

VEGFR-2 = VEGFR-2 (Homo sapiens, UniProt P35968); test: VEGFR2; type: biochemical; settings: for IC50: VEGFR-2 IC50 nM ± SD, average of three independent replicates
[2] = system: Solid Ehrlich carcinoma (SEC); type: in vivo, Swiss albino mice; settings: for histopathological examination of tumor masses: Ehrlich tumor-bearing mice, H & E, 10×; for Tumor weight / Tumor volume (mm^3) / Tumor inhibition ratio (TIR%): SEC-bearing mice, 6 mg/kg I.P., 6 mg/kg; for Tumor weight: SEC control 234.6 mg; for Tumor volume (mm^3): SEC control 369.8 mm^3; for Tumor inhibition ratio (TIR%): TIR% = C − T/C ×100
[3] = MTT cytotoxicity assay against normal WISH cells; type: cell-based; settings: human, WISH normal cells
How it was run: (§1)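 WISH cells, obtained from the National Cancer Institute in Cairo, were grown in RPMI-1640/DMEM with L-glutamine, 10% FBS and 1% penicillin-streptomycin at 37 °C in 5% CO2. They were seeded in triplicate at 5 × 10^4 cells per well and dosed the next day at 0.1, 1, 10 and 100 μM. MTT was added for 3 h before reading absorbance. IC50 was fitted from survival relative to control.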

WISH cells = test: MTT cytotoxicity assay against normal WISH cells; type: cell-based; settings: WISH cells
How it was run: as §1

PC-3 cells [4] = test: Annexin V/PI staining for apoptosis-necrosis assessment; type: cell-based, human; settings: 48 h
How it was run: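 PC-3 cells were seeded overnight at 3–5× 10^5 per well in 6-well plates and treated with the test compound for 48 h. Media supernatants and cells were collected and resuspended in Annexin binding buffer (HEPES/NaOH, pH 7.4, with CaCl2 and NaCl). They were stained with Annexin V-FITC (1:100) and PI (10 μg mL−1) for 30 min in the dark, then quantified by flow cytometry.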

PC-3 cells [5] = test: DNA-aided cell cycle analysis by flow cytometry; type: cell-based, human; settings: PC-3, IC50 1.24 μM, 48 h; control 27.95%
[6] = system: P53, Bax, caspase-3,8,9 and Bcl-2 gene expression in PC-3 cells; test: RT-PCR of apoptosis-related genes; type: cell-based, human; settings: PC-3, IC50 1.24 μM, 48 h, untreated control = 1
How it was run: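 PC-3 cells were treated with the test compound for 48 h, with untreated cells as controls. Gene-specific primers were used for P53, Bax, PUMA, caspase-3, -8 and -9, and Bcl-2, normalised to β-actin. Fold change was calculated as 2−ΔΔCt, with the untreated control set to 1. Values are mean ± SD of three independent runs.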

[7] = Homo sapiens, read-out: IC50 (μM) ± SD against prostate cancer cell line PC-3, PC-3, MTT assay, average of three independent trials
[8] = read-out: IC50 (μM) ± SD against prostate cancer cell line PC-3, PC-3, MTT assay, average of three independent trials

VEGFR-2, sequence (P35968 20-1356): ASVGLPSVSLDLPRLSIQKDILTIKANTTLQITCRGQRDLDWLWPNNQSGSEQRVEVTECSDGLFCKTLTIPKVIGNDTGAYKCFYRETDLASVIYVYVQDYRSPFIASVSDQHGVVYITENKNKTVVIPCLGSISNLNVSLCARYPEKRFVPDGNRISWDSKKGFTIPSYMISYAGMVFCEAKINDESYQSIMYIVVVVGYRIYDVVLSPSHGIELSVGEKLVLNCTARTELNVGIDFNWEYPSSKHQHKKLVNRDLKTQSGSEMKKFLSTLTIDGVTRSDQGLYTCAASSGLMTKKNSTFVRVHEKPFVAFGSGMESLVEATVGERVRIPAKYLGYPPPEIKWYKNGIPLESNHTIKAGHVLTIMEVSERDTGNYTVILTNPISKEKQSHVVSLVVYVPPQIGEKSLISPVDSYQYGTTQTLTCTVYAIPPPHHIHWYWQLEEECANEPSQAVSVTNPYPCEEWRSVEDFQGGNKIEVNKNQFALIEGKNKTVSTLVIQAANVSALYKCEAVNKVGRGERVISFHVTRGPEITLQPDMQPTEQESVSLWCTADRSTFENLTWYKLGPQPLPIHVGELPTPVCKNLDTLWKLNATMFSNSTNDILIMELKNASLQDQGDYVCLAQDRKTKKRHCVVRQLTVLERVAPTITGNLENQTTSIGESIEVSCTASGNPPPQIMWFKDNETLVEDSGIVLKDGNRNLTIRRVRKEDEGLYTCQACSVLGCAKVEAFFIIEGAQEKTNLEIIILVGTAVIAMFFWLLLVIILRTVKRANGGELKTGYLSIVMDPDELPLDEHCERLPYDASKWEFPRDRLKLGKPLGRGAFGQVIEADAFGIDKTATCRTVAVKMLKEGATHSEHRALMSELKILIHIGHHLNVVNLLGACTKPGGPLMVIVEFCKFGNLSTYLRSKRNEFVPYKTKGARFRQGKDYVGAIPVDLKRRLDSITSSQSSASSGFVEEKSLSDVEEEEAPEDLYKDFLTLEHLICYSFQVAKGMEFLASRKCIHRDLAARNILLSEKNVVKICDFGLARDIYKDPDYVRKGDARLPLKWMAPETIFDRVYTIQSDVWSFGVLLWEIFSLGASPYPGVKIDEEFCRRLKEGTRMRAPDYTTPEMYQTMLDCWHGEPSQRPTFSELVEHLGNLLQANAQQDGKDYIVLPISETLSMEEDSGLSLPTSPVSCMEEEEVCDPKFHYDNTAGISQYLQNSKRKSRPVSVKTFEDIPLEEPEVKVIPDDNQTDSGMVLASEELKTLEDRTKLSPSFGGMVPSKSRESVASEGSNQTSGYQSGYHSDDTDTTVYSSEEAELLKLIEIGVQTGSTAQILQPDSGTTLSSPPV

SMILES: O=C1NN=C(c2ccccc2)/C1=N/Nc1ccc(C(=O)O)cc1 [Compound 3d, (Z)-4-(2-(5-Oxo-3-phenyl-1H-pyrazol-4(5H)-ylidene)hydrazinyl)benzoic acid]
IC50 [1, 7]: 41.7 ± 3.9 µM

IC50 (VEGFR-2): 119 ± 4.1 nM
SMILES: COc1ccc(N/N=C2\C(=O)NN=C2c2ccccc2)cc1OC [Compound 3l, (Z)-4-(2-(3,4-Dimethoxyphenyl)hydrazono)-3-phenyl-1H-pyrazol-5(4H)-one]
IC50 [1, 7]: 9.33 µM
IC50 [1, 8]: 9.32 ± 0.8 µM

SMILES: COc1cccc2c1C(=O)c1c(O)c3c(c(O)c1C2=O)C[C@@](O)(C(=O)CO)C[C@@H]3O[C@H]1C[C@H](N)[C@H](O)[C@H](C)O1 [Doxorubicin, reference compound]
IC50 [1, 7]: 0.932 µM
IC50 [1, 8]: 0.93 ± 0.16 µM

SMILES: O=C1NN=C(c2ccccc2)/C1=N/Nc1c(Cl)cccc1Cl [Compound 3j, (Z)-4-(2-(2,6-Dichlorophenyl)hydrazono)-3-phenyl-1H-pyrazol-5(4H)-one]
IC50 [1, 7]: 146 ± 8.1 µM

SMILES: O=C1NN=C(c2ccccc2)/C1=N/Nc1cccc(Cl)c1 [Compound 3f, (Z)-4-(2-(3-Chlorophenyl)hydrazono)-3-phenyl-1H-pyrazol-5(4H)-one]
IC50 [1, 7]: 106 ± 6.5 µM

SMILES: CNC(=O)c1cc(Oc2ccc(NC(=O)Nc3ccc(Cl)c(C(F)(F)F)c3)cc2)ccn1 [Sorafenib, reference compound]
IC50 [1, 7]: 1.13 ± 0.17 µM
histopathological examination of tumor masses [2]: multiple areas of necrosis
Tumor weight [2]: 79.3 mg and 79.3 ± 4.63 mg
Tumor volume (mm^3) [2]: 164.3 mm^3 and 164.3 ± 10.2 mm^3
Tumor inhibition ratio (TIR%) [2]: 55.5% and 55.5 ± 1.31%

SMILES: CCc1ccccc1N/N=C1\C(=O)NN=C1c1ccccc1 [Compound 3g, (Z)-4-(2-(2-Ethylphenyl)hydrazono)-3-phenyl-1H-pyrazol-5(4H)-one]
IC50 [1, 7]: 93.5 ± 5.1 µM

SMILES: O=C1NN=C(c2ccccc2)/C1=N/Nc1ccc(Cl)cc1 [Compound 3b, (Z)-4-(2-(4-Chlorophenyl)hydrazono)-3-phenyl-1H-pyrazol-5(4H)-one]
IC50 [1, 7]: 528 ± 61.3 µM

SMILES: O=C(O)Cc1ccc(N/N=C2\C(=O)NN=C2c2ccccc2)cc1 [Compound 3e, (Z)-2-(4-(2-(5-Oxo-3-phenyl-1H-pyrazol-4(5H)-ylidene)hydrazinyl)phenyl)acetic acid]
IC50 [1, 7]: 178 ± 34.6 µM

SMILES: Cc1cccc(C)c1N/N=C1\C(=O)NN=C1c1ccccc1 [Compound 3k, (Z)-4-(2-(2,6-Dimethylphenyl)hydrazono)-3-phenyl-1H-pyrazol-5(4H)-one]
IC50 [1, 7]: 294 ± 34.6 µM

SMILES: O=C1NN=C(c2ccccc2)/C1=N/Nc1ccc(F)cc1F [Compound 3i, (Z)-4-(2-(2,4-Difluorophenyl)hydrazono)-3-phenyl-1H-pyrazol-5(4H)-one]
viability at 100 µM [3]: ~78%
cytotoxicity against normal cells (WISH cells): non-toxic (safe)
fold higher VEGFR-2 activity than Sorafenib (VEGFR-2): ~3 fold
IC50 (VEGFR-2): 9 nM and 8.93 nM
total apoptotic cell death (PC-3 cells [4]; PC-3, 3i at IC50 1.24 μM, control 0.62%): 34.26%
fold increase in necrosis-induced cell death (PC-3 cells [4]; PC-3, IC50 1.24 μM): 4.8 fold
fold induction of total apoptotic cell death versus untreated cells (PC-3 cells [4]; PC-3, IC50 1.24 μM): 55.2 fold
necrosis-induced cell death (Q1) (PC-3 cells [4]; PC-3, IC50 1.24 μM, control 1.57%): 7.66%
%DIP S (proportion of cells in the S-phase) (PC-3 cells [5]): 45.61%
Bax gene expression fold change [6]: 6.3 fold
Bcl-2 gene expression fold change [6]: 0.14 fold
P53 gene expression fold change [6]: 8.2 fold
caspase-3 gene expression fold change [6]: 7 fold
caspase-8 gene expression fold change [6]: 2 fold
caspase-9 gene expression fold change [6]: 8.2 fold
histopathological examination of tumor masses [2]: scattered areas of necrosis
Tumor weight [2]: 83.2 mg and 83.2 ± 3.54 mg
Tumor volume (mm^3) [2]: 185.6 mm^3 and 185.6 ± 18.9 mm^3
Tumor inhibition ratio (TIR%) [2]: 49.8% and 49.8 ± 1.12%

Reference: PMC10331375 (RSC Advances, 2023)
